From PubChem BioAssay
Activity calls are given as the source filed them.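 Rule for the calls, unless noted: active = viability at or below 10% of carrier control in both of two separate runs; inconclusive = viability at or below 10% in only one of the two runs; inactive = the rest.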

Experiments:
[1] = Her2 expression decrease, cell viability multiplex – SKBR3 breast tumor cells, AlphaScreen, ATP viability, primary screen (AID 461;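 active = Her2 level under about 52% in both replicate screens, with viability over 70% of control, limit read from the data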;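 for Her2 level: lower value means less Her2 protein in the cells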;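 for viability: percent of carrier control wells set as 100% viability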); details: SKBR3 Her2 protein level, 18-24 h, measured here: SKBR3 viability, ATP luminescence, at 10 µM
[2] = biological target: Receptor tyrosine-protein kinase erbB-2 (Homo sapiens) (UniProt P04626); test: as above; details: 18-24 h, at 10 µM, stronger effect = lower value
Receptor tyrosine-protein kinase erbB-2 (Homo sapiens), sequence (P04626 whole entry, looked up): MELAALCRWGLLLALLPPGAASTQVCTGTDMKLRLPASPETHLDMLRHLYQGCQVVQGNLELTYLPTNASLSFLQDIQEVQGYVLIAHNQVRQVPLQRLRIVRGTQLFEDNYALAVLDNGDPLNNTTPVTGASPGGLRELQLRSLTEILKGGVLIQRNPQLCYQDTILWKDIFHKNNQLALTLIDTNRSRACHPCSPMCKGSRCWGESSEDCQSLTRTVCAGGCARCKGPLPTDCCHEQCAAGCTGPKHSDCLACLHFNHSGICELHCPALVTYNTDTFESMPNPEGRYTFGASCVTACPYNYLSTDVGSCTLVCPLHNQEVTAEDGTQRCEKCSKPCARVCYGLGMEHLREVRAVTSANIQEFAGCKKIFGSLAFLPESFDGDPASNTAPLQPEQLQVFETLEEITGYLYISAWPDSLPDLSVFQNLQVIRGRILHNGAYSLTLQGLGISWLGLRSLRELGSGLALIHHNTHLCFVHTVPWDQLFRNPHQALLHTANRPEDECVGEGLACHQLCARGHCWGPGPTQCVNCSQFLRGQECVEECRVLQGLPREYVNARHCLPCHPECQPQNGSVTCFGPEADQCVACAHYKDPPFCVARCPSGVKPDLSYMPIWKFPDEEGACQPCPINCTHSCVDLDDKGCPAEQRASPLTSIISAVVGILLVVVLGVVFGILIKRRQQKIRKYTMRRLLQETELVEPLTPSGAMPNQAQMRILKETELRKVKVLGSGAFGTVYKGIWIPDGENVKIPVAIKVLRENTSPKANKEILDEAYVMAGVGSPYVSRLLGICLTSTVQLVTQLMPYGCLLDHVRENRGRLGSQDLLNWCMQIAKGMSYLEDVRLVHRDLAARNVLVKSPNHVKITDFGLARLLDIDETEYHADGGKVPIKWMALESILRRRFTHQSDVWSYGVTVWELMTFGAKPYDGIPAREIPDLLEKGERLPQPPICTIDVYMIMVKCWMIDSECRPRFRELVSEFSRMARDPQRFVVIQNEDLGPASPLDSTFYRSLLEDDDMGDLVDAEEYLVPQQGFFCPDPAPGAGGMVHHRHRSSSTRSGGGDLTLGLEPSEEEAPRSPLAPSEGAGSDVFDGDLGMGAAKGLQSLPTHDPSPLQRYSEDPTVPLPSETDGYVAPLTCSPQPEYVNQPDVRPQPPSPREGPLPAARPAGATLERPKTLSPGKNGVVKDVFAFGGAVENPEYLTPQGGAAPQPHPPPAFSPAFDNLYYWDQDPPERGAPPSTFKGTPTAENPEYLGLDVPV

[3] = reduced viability of SK-BR-3 breast cancer cells – cell-based, 24 h, human, pilot screen (AID 572); details: SK-BR-3 viability, CellTiter-Glo luminescence, at 10 µM, stronger effect = lower value;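 note: compound exposure lasted between 18 and 24 h rather than exactly 24 h; 100% = carrier-treated control wells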
[4] = HUVEC growth inhibition – cell-based, human, primary screen (AID 575;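 active = viability at or below 30% in both replicate assays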;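 note: 100% = median of untreated cell wells with 0.1% DMSO on each plate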); details: HUVEC proliferation, CellTiter-Glo luminescence, 72 h; at 10 µM; stronger effect = lower value
How it was run: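 Timing: 72 h treatment at 37 °C; material: HUVEC primary cells; technique: CellTiter-Glo luminescence measuring cellular ATP; controls: vehicle and MePR control wells; measure: percent of median DMSO-control luminescence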

[5] = MRP1 drug-resistance reversers in H69AR cells – cell-based, doxorubicin co-treatment, pilot screen (AID 601;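 active = viability loss from added drug above about 55%, and viability with drug at most 40%, in both replicates, limit read from the data, passing the limit was not always enough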); details: CellTiter-Glo, 72 h, at 10 µM; for differential viability (reversal): stronger effect = higher value
[6] = yeast transport mutant growth inhibition pilot in 384-well plates, post-Golgi transport modulator project (AID 636; in the data active = inhibition above about 31%); details: absorbance 615 nm, about 18 h, stronger effect = higher value
[7] = growth suppression of yeast trafficking mutant, preliminary HTS, modulators of trafficking downstream of Golgi apparatus project, 1536-format plate, OD 615 nm (AID 637; in the data active = inhibition above about 30%); details: yeast transport mutant growth, absorbance 615 nm, 18 h; stronger effect = higher value
[8] = H69AR cells + 2 uM doxorubicin, measured here: viability with 2 uM doxorubicin, stronger effect = lower value
[9] = H69AR cells, compound alone cytotoxicity

| Compound | viability [1] [%] | Her2 level [2] | viability [3] | viability [4] | differential viability (reversal) ([5]; H69AR cells + 2 uM doxorubicin) | viability [5, 8] [%] | viability [5, 9] [%] | inhibition [6] | inhibition [7] |
| --- | --- | --- | --- | --- | --- | --- | --- | --- | --- |
| CC(C)(C)c1cc(NC(=O)c2cc(F)c(F)c(F)c2F)no1 | 102 | 92% (inactive) | 102% (inactive) | 63.6% (inactive) | -20.6% (inactive) | 70.8 | 50.2 | 2.08% (inactive) | -3.83% (inactive) |
| CN1CC=C2C(C#N)=C(N)C(C#N)(C#N)[C@H](c3cccc(Cl)c3)C2C1 (stereo partly specified) | 94 | 73.5% (inactive) | 94% (inactive) | 83% (inactive) | 32.6% (inactive) | 22.1 | 54.7 | -4.27% (inactive) | -1.9% (inactive) |
| CCSc1nnc(NC(=O)c2ccccn2)s1 | 92 | 80.5% (inactive) | 92% (inactive) | 18.4% (active) | -14% (inactive) | 34.8 | 20.8 | 4.03% (inactive) | 9.21% (inactive) |
| Cc1ccc(C)c(S(=O)(=O)C(C#N)c2nc3ccccc3nc2N2CC(C)OC(C)C2)c1 (stereo unspecified) | 91 | 77% (inactive) | 91% (inactive) | 52.2% (inactive) | -10.3% (inactive) | 70.7 | 60.4 | 0.52% (inactive) | 16.7% (inactive) |
| O=C(NCc1ccco1)c1cc2c(s1)CSC2 | 97.5 | 88% (inactive) | 97.5% (inactive) | 82.8% (inactive) | -26.3% (inactive) | 83.6 | 57.3 | -0.92% (inactive) | 2.86% (inactive) |
| CCOC(=O)c1sc(NC(=O)CSc2n[nH]c(-c3ccccc3)n2)c(C#N)c1C | 122 | 65.5% (inactive) | 122% (inactive) | 48.2% (inactive) | 9.27% (inactive) | 32 | 41.3 | -6.27% (inactive) | 2.38% (inactive) |
| CC1=C(C(=O)OC2CCCCC2)C(c2ccc(C)o2)C2=C(CC(C)(C)CC2=O)N1 (stereo unspecified) | 77.5 | 83% (inactive) | 77.5% (inactive) | 50.5% (inactive) | 13.1% (inactive) | 37.4 | 50.5 | 0.38% (inactive) | -7.83% (inactive) |
| Cc1ccc(NC(=O)c2oc3ccc(S(=O)(=O)N4CCOCC4)cc3c2C)cc1C | 91 | 83.5% (inactive) | 91% (inactive) | 51.6% (inactive) | -5.16% (inactive) | 48.6 | 43.4 | -5.26% (inactive) | 2.54% (inactive) |
| COc1ccc(N2C(=O)C(Cl)=C(Nc3c(C)n(C)n(-c4ccccc4)c3=O)C2=O)cc1 | 94 | 68% (inactive) | 94% (inactive) | 81.1% (inactive) | 10% (inactive) | 35.3 | 45.3 | -1.71% (inactive) | -6.03% (inactive) |
| Cc1c(C(=O)NC2CCCc3ccccc32)oc2ccc(S(=O)(=O)N3CCOCC3)cc12 (stereo unspecified) | 94.5 | 89.5% (inactive) | 94.5% (inactive) | 84.9% (inactive) | 1.53% (inactive) | 50.7 | 52.2 | -2% (inactive) | 1.29% (inactive) |
| CCc1cc2c(=O)c(-c3ccc4c(c3)OCCO4)coc2cc1OC(=O)c1ccco1 | 72.5 | 68% (inactive) | 72.5% (inactive) | 64.3% (inactive) | -13.3% (inactive) | 63.9 | 50.5 | -3.29% (inactive) | 2.79% (inactive) |
| Cc1cc(C)c2c(n1)nn1c(N3CCN(c4ccccc4C)CC3)cc(C)nc21 | 73.5 | 95.5% (inactive) | 73.5% (inactive) | 92.4% (inactive) | -0.53% (inactive) | 73.6 | 73.1 | 1.18% (inactive) | 6.73% (inactive) |
| C=CCSC1=C(C#N)C(c2ccccc2C)CC(=O)N1 (stereo unspecified) | 95.5 | 99% (inactive) | 95.5% (inactive) | 89% (inactive) | -0.42% (inactive) | 10.6 | 10.1 | -2.21% (inactive) | -2.38% (inactive) |
| CCn1c(CNc2ccc(OC)cc2)nnc1SCC(=O)c1ccc(OC)cc1 | 110 | 91% (inactive) | 110% (inactive) | 68.8% (inactive) | -14.7% (inactive) | 65.5 | 50.8 | -3.64% (inactive) | 0.33% (inactive) |
| CCOc1ccc2nc(NC(=O)C3CCCN(S(=O)(=O)c4c(C)noc4C)C3)sc2c1 (stereo unspecified) | 124 | 74% (inactive) | 124% (inactive) | 49.7% (inactive) | -23.4% (inactive) | 71.2 | 47.9 | 6.28% (inactive) | 7.5% (inactive) |
| CCOc1ccccc1-n1nnnc1SCC(=O)Nc1cc2oc3ccccc3c2cc1OC | 68.5 | 102% (inactive) | 68.5% (inactive) | 63.6% (inactive) | -11.1% (inactive) | 54.7 | 43.6 | 4.16% (inactive) | -9.05% (inactive) |
| CCC(Sc1nc2n[nH]c(C)c2c(=N)n1-c1cc(Cl)ccc1C)C(=O)N1CCOCC1 (stereo unspecified) | 92.5 | 96% (inactive) | 92.5% (inactive) | 71.2% (inactive) | 29.3% (inactive) | 17 | 46.3 | 2.37% (inactive) | -10% (inactive) |

| Compound | viability [1] [%] | Her2 level [2] | viability [3] | viability [4] | differential viability (reversal) ([5]; H69AR cells + 2 uM doxorubicin) | viability [5, 8] [%] | viability [5, 9] [%] | inhibition [6] | inhibition [7] |
| --- | --- | --- | --- | --- | --- | --- | --- | --- | --- |
| CCOC(=O)c1sc2nc(SCC(=O)NCc3ccco3)n(Cc3ccccc3)c(=O)c2c1C | 90.5 | 84% (inactive) | 90.5% (inactive) | 82% (inactive) | 13% (inactive) | 33 | 46 | -5.68% (inactive) | 0.98% (inactive) |
| CC(=O)N1CCN(c2ccc(NC(=O)c3ccc(C(C)(C)C)cc3)cc2)CC1 | 74.5 | 94% (inactive) | 74.5% (inactive) | 38.7% (inactive) | -12.4% (inactive) | 56.6 | 44.2 | -6.08% (inactive) | -11.3% (inactive) |
| O=C(Nc1sc2c(c1C(=O)NCc1ccco1)CCCC2)c1ccc2c(c1)OCO2 | 89.5 | 92.5% (inactive) | 89.5% (inactive) | 78.7% (inactive) | -11.3% (inactive) | 72.7 | 61.4 | 1.22% (inactive) | -6.35% (inactive) |
| CC(C)C(=O)Nc1ccc(C(=O)NCc2cccnc2)cc1 | 107 | 108% (inactive) | 107% (inactive) | 118% (inactive) | -61.7% (inactive) | 72.5 | 10.8 | 4.42% (inactive) | -7.14% (inactive) |
| CCOC(=O)c1nnc2cc(-c3ccc(Br)cc3)nn2c1C | 76.5 | 93.5% (inactive) | 76.5% (inactive) | 70.3% (inactive) | 6.1% (inactive) | 43.6 | 49.7 | 4.55% (inactive) | -5.24% (inactive) |
| CC(C)Cn1c(=O)c(C(=O)NCc2ccccn2)c(O)c2ccccc21 | 110 | 78.5% (inactive) | 110% (inactive) | 61.4% (inactive) | -15% (inactive) | 67.3 | 52.3 | -7.43% (inactive) | -3.17% (inactive) |
| Cc1[nH]nc(N=CC2=C(O)CC(C)(C)CC2=O)c1-c1ccc(Cl)cc1 | 94.5 | 94.5% (inactive) | 94.5% (inactive) | 79.4% (inactive) | 1.14% (inactive) | 38.9 | 40.1 | 6.8% (inactive) | 6.83% (inactive) |
| O=C(NCc1ccc2c(c1)OCO2)c1cccc2c1C(=O)N(C1CCCCC1)C2 | 102 | 72.5% (inactive) | 102% (inactive) | 87% (inactive) | -12.7% (inactive) | 71.9 | 59.2 | -0.38% (inactive) | 2.83% (inactive) |
| CCCCCCc1ccc(-c2ncc(N)cn2)cc1 | 97 | 90.5% (inactive) | 97% (inactive) | 7.73% (active) | -5.17% (inactive) | 61.9 | 56.7 | -1.47% (inactive) | 0.32% (inactive) |
| CCOC(=O)N1CCN(CCC(=O)c2ccc(Cl)cc2)CC1 | 106 | 89.5% (inactive) | 106% (inactive) | 86.4% (inactive) | -5.11% (inactive) | 17.9 | 12.8 | -2.99% (inactive) | -6.51% (inactive) |
| CCCc1nc2ccccc2c(=O)n1NC(=O)c1c(O)c2cccc3c2n(c1=O)CCC3 | 113 | 87.5% (inactive) | 113% (inactive) | 83.5% (inactive) | -6.06% (inactive) | 72.1 | 66 | -5.2% (inactive) | 14.1% (inactive) |
| N#CC(C(=O)C1CCCCC1)c1nc2ccccc2[nH]1 (stereo unspecified) | 91.5 | 89.5% (inactive) | 91.5% (inactive) | 82% (inactive) | -19.9% (inactive) | 76.1 | 56.1 | 0.66% (inactive) | 20.6% (inactive) |
| Cc1cccc(N2CCN(C(=O)c3ccc(NS(=O)(=O)c4c(C)noc4C)cc3)CC2)c1C | 98 | 106% (inactive) | 98% (inactive) | 68.2% (inactive) | 13.6% (inactive) | 46.2 | 59.8 | -3.68% (inactive) | 2% (inactive) |
| COc1ccc(OCC(=O)N2CCN(C(=O)COc3ccc(Br)cc3)CC2)cc1 | 84.5 | 95.5% (inactive) | 84.5% (inactive) | 81.3% (inactive) | 7.19% (inactive) | 40.4 | 47.6 | -2.67% (inactive) | 3.71% (inactive) |
| CCCNC(=O)c1c(N)n(-c2cc(OC)cc(OC)c2)c2nc3ccccc3nc12 | 89 | 73.5% (inactive) | 89% (inactive) | 38.6% (inactive) | -9.04% (inactive) | 66.7 | 57.6 | -3.87% (inactive) | 2.3% (inactive) |
| COc1ccc(/C=N/n2cc(-c3ccc(OC)cc3)nc2N)cc1 | 85 | 99% (inactive) | 85% (inactive) | 82.5% (inactive) | -10.3% (inactive) | 63.6 | 53.3 | -1.41% (inactive) | -8% (inactive) |
| CCOC(=O)Cc1nnc2c(Nc3ccccc3F)nc3nonc3n12 | 108 | 95.5% (inactive) | 108% (inactive) | 36.9% (inactive) | -18.9% (inactive) | 31.5 | 12.6 | -3.9% (inactive) | -2.54% (inactive) |
